Measurements as given in ChEMBL document CHEMBL1132206, “Design, synthesis, and in vitro activity of catamphiphilic reverters of multidrug resistance: discovery of a selective, highly efficacious chemosensitizer with potency in the nanomolar range” (J Med Chem, 1999).
Active and inactive are the calls of the source. The rule behind the calls is not given here.

Tests used:
Cavia porcellus [1] = species: Cavia porcellus; assay: Potency expressed as EC30 for the negative chronotropic activity.; format: functional
Cavia porcellus [2] = species: Cavia porcellus; assay: Percent inhibition of calcium-induced contraction on K+ depolarized guinea pig aortic strip.; format: functional, Aorta; parameters: concentration or dose not given beside the values
Cavia porcellus [3] = species: Cavia porcellus; assay: Potency expressed as IC50 for the vasorelaxant activity.; format: functional
Cavia porcellus [4] = species: Cavia porcellus; assay: Decrease in developed tension of the left atrium of guinea pig expressed as the negative inotropy.; format: functional, Cardiac atrium; parameters: concentration or dose not given beside the values
Method in brief: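 Isolated guinea pig left atrium, electrically driven at 1 Hz. Read-out is the fall in developed tension at 5 × 10^-5 M, given as percent change from control (n = 5-6).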

Cavia porcellus [5] = species: Cavia porcellus; assay: Decrease in atrial rate of the right atrium of guinea pig expressed as the negative chronotropy.; parameters: concentration or dose not given beside the values
Cavia porcellus [6] = species: Cavia porcellus; assay: Potency expressed as EC50 for the negative inotropic activity.; format: functional
K562 [7] = assay: Potency that causes half maximal increase in nuclear concentration of pirarubicin; 'i' means Inactive; format: functional, cell-based; settings: Homo sapiens
Method in brief: (§1)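 Doxorubicin-resistant and sensitive K 562 cells in exponential growth were used in pH 7.25 HEPES buffer at 37 °C in quartz cuvettes. Pirarubicin uptake was followed as the fall in fluorescence at 590 nm (ex 480 nm). Steady-state nuclear pirarubicin was measured across a range of inhibitor concentrations. α = (CnRi − CnRo)/(CnS − CnRo); αmax is the maximal α, and [i]0.5 is the concentration giving α = 0.5 (mean ± SEM).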

K562 [8] = assay: Percentage of the dead cells of K-562 cells was determined for the compound; format: ADME, cell-based; settings: human
Method in brief: (§2)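 Doxorubicin-resistant K 562 cells were exposed to compound at 1 µM, and viability was scored by trypan blue exclusion. Dead cells above 20% counted as toxic.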

Cavia porcellus [9] = species: Cavia porcellus; assay: Potency expressed as EC50 for the negative inotropic activity; 'i' means Inactive; format: functional
K562 [10] = assay: The efficacy in reverting MDR was evaluated on human erythroleukemia K-562 cell line; format: functional; method in brief: as §1
Cavia porcellus [11] = species: Cavia porcellus; assay: Potency expressed as IC50 for the vasorelaxant activity; format: functional
Cavia porcellus [12] = species: Cavia porcellus; assay: Potency expressed as EC30 for the negative chronotropic activity; format: functional
K562 [13] = assay: Potency that causes a half maximal increase in nuclear concentration of pirarubicin.; format: functional, Homo sapiens
Cavia porcellus [14] = species: Cavia porcellus; assay: Potency expressed as IC50 for the vasorelaxant activity; 'i' means inactive.; format: functional
K562 [15] = assay: percentage of the dead cells of K-562 cells was determined for the concentration of 1 uM of the compound.; format: ADME, cell-based; settings: human, k562, 1 µM; method in brief: as §2
K562 [16] = assay: The efficacy in reverting MDR was evaluated on erythroleukemia K-562 cell line.; format: functional, Homo sapiens; method in brief: as §1
Cavia porcellus [17] = species: Cavia porcellus; assay: Decrease in developed tension of the right atrium of guinea pig expressed as the negative chronotropy.; format: functional, Cardiac atrium; parameters: scale not given: the % may be the effect or the level left
Method in brief: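 Spontaneously beating isolated guinea pig right atrium. Read-out is the fall in atrial rate at 5 × 10^-5 M (10^-5 M for some compounds), given as percent change from control (n = 7-8).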

Cavia porcellus [18] = species: Cavia porcellus; assay: Potency expressed as EC30 for the negative chronotropic activity; 'i' means Inactive; format: functional

SMILES	EC30 (Cavia porcellus [1]) [nM]	Activity (Cavia porcellus [2]) [%]	IC50 (Cavia porcellus [3]) [nM]	Activity (Cavia porcellus [4]) [%]	Activity (Cavia porcellus [5]) [%]	EC50 (Cavia porcellus [6]) [nM]	Potency (K562 [7])	Dead cells (K562 [8]) [%]	EC50 (Cavia porcellus [9])	Alpha max (K562 [10])	IC50 (Cavia porcellus [11]) [nM]	EC30 (Cavia porcellus [12]) [nM]	Potency (K562 [13]) [nM]	IC50 (Cavia porcellus [14])	Dead cells (K562 [15]) [%]	Alpha max (K562 [16])	Activity (Cavia porcellus [17]) [%]	EC30 (Cavia porcellus [18])
COc1ccc(C(C#N)(CCCN(C)C23CC4CC(CC(C4)C2)C3)C(C)C)cc1OC.Cl (stereo not given)	910	65	3800	80	81	3990	inactive	–	–	–	–	–	–	–	–	–	–	–
COc1ccc(C(C#N)(CCCNC23CC4CC(CC(C4)C2)C3)C(C)C)cc1OC.Cl (stereo not given)	–	81	–	45	80	–	–	0	Not Active	0.7	7150	1700	2000	–	–	–	–	–
Cl.N#CC(CCCNCc1c2ccccc2cc2ccccc12)(c1ccccc1)c1ccccc1	660	6	–	48	67	–	–	–	Not Active	–	–	–	500	Inactive	20	0.7	–	–
C=CCNc1nc(NCC=C)nc(N2CCC(NCCCC(C#N)(c3ccc(OC)c(OC)c3)C(C)C)CC2)n1.Cl (stereo not given)	1750	62	3450	39	87	–	–	0	Not Active	0.9	–	–	1600	–	–	–	–	–
Cl.N#CC(CCCNC12CC3CC(CC(C3)C1)C2)(c1ccccc1)c1ccccc1	1260	55	3490	80	69	1030	–	0	–	0.8	–	–	500	–	–	–	–	–
COc1ccc(C(C#N)(CC#CCNCC(c2ccccc2)c2ccccc2)C(C)C)cc1OC.Cl (stereo not given)	830	54	4120	61	67	1060	–	20	–	0.7	–	–	100	–	–	–	–	–
COc1ccc(C(C#N)(CCCN(C)Cc2c3ccccc3cc3ccccc23)C(C)C)cc1OC.Cl (stereo not given)	–	9	–	85	–	650	–	3	–	0.5	–	–	2500	Inactive	–	–	19	inactive
COc1ccc(C(C#N)(CC#CCN(C)CC23CC4CC(CC(C4)C2)C3)C(C)C)cc1OC.Cl (stereo not given)	240	65	3420	77	92	1160	–	0	–	0.8	–	–	1300	–	–	–	–	–
